# Laboratory results from PubChem BioAssay.
# Active and inactive are the calls of the source.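 How the source made its calls, unless noted: active means GFP response above 150% of the DMSO level; inconclusive means fewer than 70 events counted for a yeast strain; inactive means the rest.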
# How the values were obtained:
# [1] = hit retest on RPL19A-GFP reporter strain – cell-based, S. cerevisiae, flow cytometry, cherry picks, mother/daughter gates, confirmation (AID 2270;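 active means GFP response below 50% of the DMSO control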); conditions: 3 h, at 10 µM, stronger effect = lower value, 100 = same GFP as DMSO wells
# [2] = yeast TOR pathway reporter LAP4-GFP change – cell-based, cherry picks, flow cytometry, mother/daughter gates, confirmation (AID 2271;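 active means GFP response above 150% of the DMSO control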;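 further: ratio of sample to DMSO plate mean so 100% equals DMSO level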); conditions: S. cerevisiae LAP4-GFP strain, 3 h, at 10 µM, stronger effect = higher value, 100 means same as DMSO control
# Summary of the method: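 System: GFP-fusion yeast strain; Incubation: compound exposure 3 h at 30 °C, end-over-end rotation; Measured by: GFP by flow cytometry; Read-out: median GFP fluorescence as percent of plate-mean DMSO wells; Medium: synthetic complete (SC) yeast growth medium; Compound: single test-compound dose, 10 µM final; Benchmarks: DMSO-only negative wells, rapamycin 400 ng/mL positive wells.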
# [3] = TOR pathway reporter MEP2-GFP, retest of hits – S. cerevisiae, flow cytometry GFP, cherry picks, confirmation (AID 2272;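 active means GFP response above 150% of the DMSO control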;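 further: ratio of well signal to plate DMSO mean so 100% equals DMSO level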); conditions: S. cerevisiae MEP2-GFP strain, 3 h, at 10 µM, stronger effect = higher value
# [4] = yeast AGP1-GFP fluorescence change, single-dose – cell-based, flow cytometry, S. cerevisiae, cherry picks, confirmation (AID 2273);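 further: median GFP channel fluorescence over the whole cell population gate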; conditions: S. cerevisiae AGP1-GFP strain, 3 h, at 10 µM
# [5] = TOR pathway CIT2 reporter hit retest – S. cerevisiae, GFP fusion, cherry picks, mother/daughter gates, confirmation (AID 2274); conditions: S. cerevisiae CIT2-GFP strain, flow cytometry, 3 h, at 10 µM, stronger effect = higher value
# [6] = measured here: daughter cell gate
# [7] = measured here: mother cell gate
# [8] = measured here: daughter cell gate response
# [9] = measured here: mother cell gate response
Structure (SMILES),GFP response vs DMSO [1],"GFP response vs DMSO [1, 6]","GFP response vs DMSO [1, 7]",GFP response relative to DMSO [2],"GFP response relative to DMSO [2, 8]","GFP response relative to DMSO [2, 9]",GFP response vs DMSO [3],"GFP response, % of DMSO [4]","GFP response, % of DMSO [5]","GFP response, % of DMSO [5, 6]","GFP response, % of DMSO [5, 7]"
Cc1cccn2c(=O)c(/C=C(\C#N)C(=O)NCc3ccco3)c(N3CCCCCC3)nc12,97% (inactive),97.3%,97.2%,96.2% (inactive),95.6%,98.3%,97.8% (inactive),95.4% (inactive),90% (inactive),89.9%,86.9%
CCOC(=O)Cc1csc(NC(=O)c2sc3nc4c(C)cc(C)cc4cc3c2N)n1,104% (inactive),96.7%,97.7%,84.2% (inactive),89.5%,92.1%,109% (inactive),97.2% (inactive),115% (inactive),110%,118%
Cc1ccc(Sc2ccc([N+](=O)[O-])cc2[N+](=O)[O-])nc1,99.7% (inactive),101%,100%,103% (inactive),100%,105%,97.8% (inactive),97.4% (inactive),104% (inactive),99.7%,105%
Cn1c(=O)c(C(=O)Nc2ncccc2O)c(O)c2ccccc21,95.3% (inactive),93.9%,91.8%,100% (inactive),91.3%,90.3%,145% (inactive),99.8% (inactive),90.3% (inactive),90.5%,88.2%
c1ccc(Cn2ncc3ccccc32)cc1,100% (inactive),101%,101%,94.2% (inactive),92.2%,93.6%,99.5% (inactive),96.2% (inactive),97.8% (inactive),98.3%,96.8%
O=C(OCn1ncc(Br)c(Br)c1=O)c1ccc(F)cc1,99.7% (inactive),99.8%,94.8%,210% (active),183%,203%,116% (inactive),106% (inactive),99.3% (inactive),108%,92.1%
Cc1c(NC(=O)Nc2ccc3c(c2)OCO3)c(=O)n(-c2ccccc2)n1C,99.3% (inactive),99.1%,99%,96.5% (inactive),96.5%,93.6%,99.5% (inactive),96.7% (inactive),96.4% (inactive),100%,95.6%
O=[N+]([O-])c1cc(S(=O)(=O)C(F)(F)F)ccc1Sc1nc2ccccc2s1,95.6% (inactive),95.1%,93.1%,184% (active),162%,192%,102% (inactive),88.1% (inactive),107% (inactive),105%,99.7%
Cc1ccc(-c2csc(NC(=O)c3ccno3)n2)cc1,99% (inactive),98.4%,96.5%,103% (inactive),99.1%,106%,99% (inactive),95.1% (inactive),100% (inactive),99.2%,99.3%
CCOC(=O)COc1c(Cl)cc(/C=C2\N=C(C)OC2=O)cc1OC,105% (inactive),105%,103%,109% (inactive),108%,113%,104% (inactive),98.9% (inactive),103% (inactive),105%,99.8%
CC(=O)Nc1ccc(NC(=O)c2oc3cc(C)c(C)cc3c2C)cc1,99% (inactive),96.4%,99.4%,99.2% (inactive),99.2%,98.3%,102% (inactive),102% (inactive),101% (inactive),99.1%,98.5%
CN(C(=O)c1ccccc1Cl)c1ccccc1,100% (inactive),100%,98.8%,94.1% (inactive),96%,93.4%,97.2% (inactive),103% (inactive),101% (inactive),103%,102%
COc1cccc(-c2nnc(NC(=O)c3ccc(S(=O)(=O)N(CC(C)C)CC(C)C)cc3)o2)c1,99.7% (inactive),99.8%,100%,98.8% (inactive),97.9%,97.5%,102% (inactive),101% (inactive),102% (inactive),102%,101%
N#Cc1ccc(Sc2ccccn2)c([N+](=O)[O-])c1,102% (inactive),101%,102%,102% (inactive),105%,103%,102% (inactive),97.8% (inactive),104% (inactive),99.7%,105%
CCOc1ccc(C(=O)/C=C/c2ccc(SC)cc2)cc1,98% (inactive),100%,96.8%,102% (inactive),99.1%,103%,101% (inactive),102% (inactive),100% (inactive),99.2%,80.9%
O=C(CN1CCN(Cc2ccccc2Cl)C1=O)NC1CCCCCCC1,98.2% (inactive),98.6%,99.7%,96.7% (inactive),97.6%,95.1%,100% (inactive),99.7% (inactive),107% (inactive),106%,104%
COc1ccc(/C=N/c2c(-c3ccco3)nc3ccccn23)cc1OC,97.8% (inactive),98.5%,98.6%,95.3% (inactive),96.5%,93.6%,102% (inactive),98.9% (inactive),101% (inactive),100%,100%
O=C(OCC(=O)N1CCN(C(=O)c2ccco2)CC1)c1cc(-c2ccc(F)cc2)nc2ccccc12,78.9% (inactive),74.3%,74.5%,133% (inactive),107%,138%,125% (inactive),138% (inactive),135% (inactive),114%,136%
Cn1c(=O)[nH]c(=O)c2c1nc(N1CCCCC1)n2CCOc1ccccc1,99% (inactive),99.5%,100%,98.7% (inactive),100%,102%,102% (inactive),104% (inactive),103% (inactive),101%,103%
CCCN1CCN(C(=O)c2oc3ccccc3c2NC(=O)COc2ccc(OC)cc2)CC1,98.6% (inactive),100%,99.8%,95.4% (inactive),96%,95.1%,102% (inactive),98.1% (inactive),105% (inactive),106%,106%
O=C(O)C1CCC(NSc2ccccc2[N+](=O)[O-])CC1 (configuration not stated),98.2% (inactive),95.9%,95.2%,145% (inactive),133%,157%,96.8% (inactive),101% (inactive),97.3% (inactive),99.2%,94.4%
O=c1c2ccccc2nc(-c2ccccc2)n1CCN1CCOCC1,101% (inactive),102%,101%,97% (inactive),97.5%,98.4%,101% (inactive),106% (inactive),98.8% (inactive),95.6%,96.8%
COc1ccccc1Oc1ccc(S(=O)(=O)N2CCCC2)cc1,102% (inactive),100%,103%,91.4% (inactive),91%,95.2%,95.7% (inactive),93.5% (inactive),93.9% (inactive),94.8%,92.3%
COc1ccc(OC(=O)c2cccc(S(=O)(=O)N3CCCC3)c2)cc1,96.6% (inactive),95.4%,96.1%,90.2% (inactive),91.2%,89.7%,105% (inactive),96.4% (inactive),103% (inactive),103%,101%
CCN(CC)c1ccc2cc(-c3nc4ccccc4[nH]3)c(=O)oc2c1,108% (inactive),106%,111%,107% (inactive),99.3%,113%,185% (active),108% (inactive),135% (inactive),132%,136%
CN1CCN(/N=C/c2c3ccccc3c(Cl)c3ccccc23)CC1,94.9% (inactive),95%,94%,105% (inactive),101%,101%,105% (inactive),99.8% (inactive),101% (inactive),102%,95.7%
O=C(c1c(F)cccc1F)N1CCN(c2ccccc2F)CC1,99.4% (inactive),99.1%,98.4%,103% (inactive),102%,103%,100% (inactive),92.1% (inactive),107% (inactive),106%,106%
